Values after ≈ are worked out from the molar mass of the structure shown.
Columns and labels:
[1] = test system: C. albicans (ATCC:10231); test: Agar well diffusion, inhibition zone; format: cell-based, Candida albicans; conditions: 15 mg/mL, 100 μL per well; mm ± SD
In short: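 Fungal plates were poured and agar dried 15 min. 6 mm wells were cut with a sterile borer and filled with 100 μL test compound solution at 15 mg/mL. Inhibition zone diameter (mm) was read after 48 h incubation. Triplicate, reported as mm ± SD.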

[2] = test system: E. coli (ATCC:3008); test: Agar well diffusion, inhibition zone; format: cell-based, Escherichia coli; conditions: 15 mg/mL, 100 μL per well; mm ± SD
In short: (§1)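 Agar well diffusion. Saline inoculum adjusted to McFarland 0.5 ([…]), i.e. OD 0.13 at 625 nm, and swabbed over dried agar. After 15 min drying, 6 mm wells received 100 μL of test compound at 15 mg/mL. Plates incubated at 37 °C; bacterial zones read in mm after 24 h incubation […]. Triplicate, reported as mm ± SD. Gentamicin and ampicillin served as reference drugs.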

[3] = test system: herpes simplex virus type 1 (HSV-1); test: Plaque assay, antiviral activity against HSV-1; format: cell-based; conditions: Human alphaherpesvirus 1, Vero
[4] = test system: S. mutans (ATCC:25175); test: Agar well diffusion, inhibition zone; format: cell-based; conditions: for zone of inhibition at 15000 µg/mL: Streptococcus mutans, 24 h, read-out: diameter of the IZ, S. mutans (ATCC:25175)
In short: as §1

[5] = test system: P. aeruginosa (ATCC:27853); test: Agar well diffusion, inhibition zone; format: cell-based, Pseudomonas aeruginosa; conditions: 15 mg/mL, 100 μL per well; mm ± SD
In short: as §1

[6] = test system: adenovirus type 7 (HAdV7); test: Plaque assay, antiviral activity against adenovirus type 7; format: cell-based; conditions: nontoxic dose of compound; average of three independent measurements
In short: (§2)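 Plaque reduction. Nontoxic dilutions of test compound were mixed 1:1 with virus at 1 × 105, 1 × 106 or 1 × 107, for 0.5 h at 37 °C. 10-fold dilutions went onto BGM (CBV4), FRHK4 (HAV HM 175) or Hep-2 (adenovirus 7), with 1 h adsorption at 37 °C. Overlay was 2× DMEM plus 1% agarose. Cells were formalin-fixed and crystal violet-stained, and plaques counted. Triplicate. IC50 is the half-maximal plaque-reduction concentration.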

[7] = Cytotoxicity test on FRHK-4 cell line; format: cell-based; conditions: rhesus monkey, uninfected FRHK-4 cells
In short: (§3)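 Test compound was dissolved at 50 mg/mL in DMSO and decontaminated with 100× antimycotic–antibiotic mix. Cells were seeded at 2 × 10^5 cells/mL and grown 24 h at 37 °C, 5% CO2, to monolayers. Bi-fold dilutions in DMEM were applied for 72 h. Read by daily microscopy for morphology and by trypan blue (0.4%) viable counts. CC50 taken as the concentration giving 50% of untreated-cell OD492.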

[8] = Cytotoxicity test on Vero cell line; format: cell-based; conditions: African green monkey, uninfected Vero cells
In short: as §3

[9] = test system: S. aureus (ATCC:6538); test: Agar well diffusion, inhibition zone; format: cell-based, Staphylococcus aureus; conditions: for zone of inhibition at 15000 µg/mL: Staphylococcus aureus, 24 h, read-out: diameter of the IZ, S. aureus (ATCC:6538)
In short: as §1

[10] = test system: hepatitis A virus HM 175 (HAV HM 175); test: Plaque assay, antiviral activity against HAV HM 175; format: cell-based
In short: as §2

[11] = test system: ED-43/SG-Feo (VYG) replicon of hepatitis C virus genotype 4a (HCVcc); test: Antiviral bioassay against ED-43/SG-Feo; format: cell-based; conditions: nontoxic dose of compound; average of three independent measurements
In short: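 Huh 7.5 cells carrying the ED-43/SG-Feo (VYG) HCV genotype 4a subgenomic replicon were treated with the nontoxic dose of test compound. Replicon RNA copies were quantified by TaqMan qRT-PCR, and the result was expressed as percent reduction.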

[12] = test system: K. pneumonia (ATCC:4415); test: Agar well diffusion, inhibition zone; format: cell-based, Klebsiella pneumonia; conditions: 15 mg/mL, 100 μL per well; mm ± SD
In short: as §1

[13] = Cytotoxicity test on BGM cell line; format: cell-based; conditions: African green monkey, uninfected BGM cells
In short: as §3

[14] = target: Hsp90α (Homo sapiens, UniProt P07900); test: Hsp90α; format: biochemical; conditions: for inhibition at 0.1 µg/mL: read-out: percentage inhibition of Hsp90α at 0.1 (μg/mL); for inhibition at 1 µg/mL: read-out: percentage inhibition of Hsp90α at 1 (μg/mL); for inhibition at 10 µg/mL: read-out: percentage inhibition of Hsp90α at 10 (μg/mL); for inhibition at 100 µg/mL: read-out: percentage inhibition of Hsp90α at 100 (μg/mL)
In short: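 AlphaScreen kit assay for Hsp90α C-terminal binding to PPID. Hsp90α was diluted to 1.5 ng/μL in assay buffer and premixed with test compound. The reaction was started with PPID diluted to 10 ng/μL and run 30 min at room temperature. Glutathione acceptor beads were added for 30 min, then streptavidin donor beads for 1 h, and Alpha counts read. Triplicate; percent inhibition calculated against control.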

[15] = target: T1, dihydrofolate reductase (DHFR) (Homo sapiens, UniProt P00374); test: DHFR inhibitor screening assay; format: biochemical; conditions: for IC50: IC50 on the DHFR, average of three measurements; for inhibition at 0.01 µg/mL: read-out: percent inhibition of DHFR at 0.01 (μg/mL); for inhibition at 0.1 µg/mL: read-out: percent inhibition of DHFR at 0.1 (μg/mL); for inhibition at 1 µg/mL: read-out: percent inhibition of DHFR at 1 (μg/mL); for inhibition at 10 µg/mL: read-out: percent inhibition of DHFR at 10 (μg/mL)
T1 sequence (P00374 1-187): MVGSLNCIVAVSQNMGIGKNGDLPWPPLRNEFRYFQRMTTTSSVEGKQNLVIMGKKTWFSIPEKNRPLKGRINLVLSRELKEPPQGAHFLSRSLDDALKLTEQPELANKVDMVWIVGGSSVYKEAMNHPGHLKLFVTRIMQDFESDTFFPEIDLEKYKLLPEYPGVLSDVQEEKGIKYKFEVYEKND

[16] = test system: E. coli (ATCC:3008); test: MIC, twofold serial dilution in agar; format: cell-based; conditions: Escherichia coli, read-out: MIC, E. coli (ATCC:3008)
[17] = test system: P. aeruginosa (ATCC:27853); test: MIC, twofold serial dilution in agar; format: cell-based; conditions: Pseudomonas aeruginosa, read-out: MIC, P. aeruginosa (ATCC:27853)
[18] = test system: K. pneumonia (ATCC:4415); test: MIC, twofold serial dilution in agar; format: cell-based; conditions: Klebsiella pneumoniae, read-out: MIC, K. pneumonia (ATCC:4415)
[19] = test system: S. mutans (ATCC:25175); test: MIC, twofold serial dilution in agar; format: cell-based; conditions: Streptococcus mutans, read-out: MIC, S. mutans (ATCC:25175)
[20] = test system: S. aureus (ATCC:6538); test: MIC, twofold serial dilution in agar; format: cell-based; conditions: Staphylococcus aureus, read-out: MIC, S. aureus (ATCC:6538)
[21] = test system: C. albicans (ATCC:10231); test: MIC, twofold serial dilution in agar; format: cell-based, Candida albicans
In short: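 Test compound and reference drugs (ampicillin, gentamicin, nystatin) were made as 1000 μg/mL DMSO stocks, then diluted twofold to 500, 250, 125, 62.5 and 31.25 μg/mL. Dilutions were mixed into sterile nutrient agar, and a defined microbial inoculum was applied to the agar surface. Plates incubated at 37 °C in a humid chamber.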

[22] = 15 mg/mL, 100 μL per well, mm ± SD

Hsp90α, sequence (P07900 535-732 limits assumed): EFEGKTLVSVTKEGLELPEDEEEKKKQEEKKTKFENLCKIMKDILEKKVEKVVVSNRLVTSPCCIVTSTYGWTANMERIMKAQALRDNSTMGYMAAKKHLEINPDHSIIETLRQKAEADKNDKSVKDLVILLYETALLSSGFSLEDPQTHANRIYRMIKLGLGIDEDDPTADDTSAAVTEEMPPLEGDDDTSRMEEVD

CCOC(=O)c1cc(C#N)c(=O)n(NS(=O)(=O)c2ccccc2)c1N [15c, Ethyl 2-Amino-5-cyano-6-oxo-1-(phenylsulfonamido)-1,6-dihydropyridine-3-carboxylate]
diameter of the IZ, C. albicans (ATCC:10231) [1]: no activity
diameter of the IZ, E. coli (ATCC:3008) [2]: no activity
IC50 [3]: 90 µg/mL (≈ 248 µM)
diameter of the IZ, S. mutans (ATCC:25175) [4, 22]: no activity
diameter of the IZ, P. aeruginosa (ATCC:27853) [5]: no activity
mean % of reduction, adenovirus type 7 [6]: 36.7 ± 0.30%
CC50 at 72 h [7]: 260 µg/mL (≈ 718 µM)
CC50 at 72 h [8]: 250 µg/mL (≈ 690 µM)
diameter of the IZ, S. aureus (ATCC:6538) [9, 22]: no activity
IC50 ([10]; Hepatovirus A, FRhK-4): 88 µg/mL (≈ 243 µM)
mean % of reduction, HCVcc genotype 4 [11]: 20.0 ± 0.15%
diameter of the IZ, K. pneumonia (ATCC:4415) [12]: no activity
CC50 at 72 h [13]: 260 µg/mL (≈ 718 µM)
inhibition at 0.1 µg/mL [14]: 8.42%
inhibition at 1 µg/mL [14]: 26.1%
inhibition at 10 µg/mL [14]: 48.7%
inhibition at 100 µg/mL [14]: 72.7%

CCOC(=O)c1cc(C#N)c(=O)n(NS(=O)(=O)c2ccc(C)cc2)c1N [15d, Ethyl 2-Amino-5-cyano-1-(4-methylphenylsulfonamido)-6-oxo-1,6-dihydropyridine-3-carboxylate]
diameter of the IZ, E. coli (ATCC:3008) [2]: 19.6 ± 1.5 mm
IC50 [3]: 90 µg/mL (≈ 239 µM)
zone of inhibition at 15000 µg/mL [4]: 9 ± 1 mm
mean % of reduction, adenovirus type 7 [6]: 30.0 ± 0.10%
CC50 at 72 h [8]: 220 µg/mL (≈ 584 µM)
zone of inhibition at 15000 µg/mL [9]: 11.3 ± 1.1 mm
mean % of reduction, HAV HM 175 ([10]; nontoxic dose of compound, average of three independent measurements): 36.7 ± 0.25%
IC50 [15]: 12.4 µM
inhibition at 0.01 µg/mL [15]: 11.1%
inhibition at 0.1 µg/mL [15]: 20.7%
inhibition at 1 µg/mL [15]: 39.9%
inhibition at 10 µg/mL [15]: 56.1%
mean % of reduction, HCVcc genotype 4 [11]: 20.0 ± 0.20%
CC50 at 72 h [13]: 240 µg/mL (≈ 638 µM)
inhibition at 0.1 µg/mL [14]: 10.5%
inhibition at 1 µg/mL [14]: 25.9%
inhibition at 10 µg/mL [14]: 57.4%
inhibition at 100 µg/mL [14]: 89.9%
MIC [16]: 1000 µg/mL (≈ 2660 µM)

Nc1ccc(S(=O)(=O)Nc2ncccn2)cc1 [sulfadiazine, reference compound]
diameter of the IZ, C. albicans (ATCC:10231) [1]: no activity
MIC [17]: 250 µg/mL (≈ 999 µM)
diameter of the IZ, E. coli (ATCC:3008) [2]: 19.8 ± 0.4 mm
MIC [18]: 250 µg/mL (≈ 999 µM)
zone of inhibition at 15000 µg/mL [4]: 16.3 ± 1.1 mm
diameter of the IZ, P. aeruginosa (ATCC:27853) [5]: 24.0 ± 1.4 mm
MIC [19]: 125 µg/mL (≈ 499 µM)
zone of inhibition at 15000 µg/mL [9]: 31.3 ± 2.1 mm
IC50 [15]: 0.803 µM
inhibition at 0.01 µg/mL [15]: 28.7%
inhibition at 0.1 µg/mL [15]: 46.8%
inhibition at 1 µg/mL [15]: 60.2%
inhibition at 10 µg/mL [15]: 76.7%
MIC [20]: 500 µg/mL (≈ 2000 µM)
MIC [16]: 250 µg/mL (≈ 999 µM)

CNC(C)C1CCC(N)C(OC2C(N)CC(N)C(OC3OCC(C)(O)C(NC)C3O)C2O)O1 (stereo not shown) [gentamicin]
MIC [17]: 125 µg/mL (≈ 262 µM)
diameter of the IZ, E. coli (ATCC:3008) [2]: 25.0 ± 0.1 mm
MIC [18]: 62.5 µg/mL (≈ 131 µM)
diameter of the IZ, P. aeruginosa (ATCC:27853) [5]: 35.0 ± 0.1 mm
MIC [16]: 31.2 µg/mL (≈ 65.4 µM)

C[C@@H]1[C@H](O)[C@@H](C)/C=C/C=C/CC/C=C/C=C/C=C/C=C/C(O[C@H]2O[C@H](C)[C@@H](O)[C@H](N)[C@@H]2O)CC2O[C@](O)(CC(O)C(O)CCC(O)CC(O)CC(O)CC(=O)O[C@H]1C)CC(O)C2C(=O)O (stereo partly shown) [nystatin, reference compound]
diameter of the IZ, C. albicans (ATCC:10231) [1]: 28.0 ± 0.2 mm
MIC, C. albicans (ATCC:10231) [21]: 31.25 µg/mL (≈ 33.7 µM)

Source: PMC7557949 (ACS Omega, 2020)
